According to the M2OR odorant receptor database:
Substitutions are numbered along the chain they refer to.

Each molecule was assayed on T1, O2T11. Conditions: stereoisomer not certain.
T1 sequence (whole entry): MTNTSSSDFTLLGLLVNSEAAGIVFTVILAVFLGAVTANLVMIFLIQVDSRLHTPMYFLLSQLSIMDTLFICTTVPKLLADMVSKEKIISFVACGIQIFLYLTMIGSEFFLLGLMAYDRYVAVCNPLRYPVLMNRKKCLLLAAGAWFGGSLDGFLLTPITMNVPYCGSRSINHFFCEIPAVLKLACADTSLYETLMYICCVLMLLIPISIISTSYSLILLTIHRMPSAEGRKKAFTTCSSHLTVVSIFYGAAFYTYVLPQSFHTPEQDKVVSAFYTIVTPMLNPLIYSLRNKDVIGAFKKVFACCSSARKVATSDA
Outline: (§1)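 Each entry records the cell line, G-protein, co-transfected protein and tags used. Methods varied with the source, often transient luciferase assays in mammalian cell lines. A receptor–molecule pair is called responsive (active) if the original authors judged its signal statistically different from baseline and non-responsive (inactive) otherwise.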

Odorant receptor agonist call, inactive:
CCCCCCC=CCCC=O
CC1=NC(C)C(C)S1 (stereo unspecified)
CC1=C(O)C(=O)OC1C (stereo unspecified)
CCCC(S)CCOC(C)=O (stereo unspecified)
CC1=C(O)C(=O)C(C)O1 (stereo unspecified)
CCC1OC(C)=C(O)C1=O (stereo unspecified)
CCC1OC(=O)C(O)=C1C (stereo unspecified)
Cc1cnc(C)c(C)n1

The molecules below were run on T2, O2T27 L36V V134D. Conditions: stereoisomer not certain.
T2 sequence (whole entry): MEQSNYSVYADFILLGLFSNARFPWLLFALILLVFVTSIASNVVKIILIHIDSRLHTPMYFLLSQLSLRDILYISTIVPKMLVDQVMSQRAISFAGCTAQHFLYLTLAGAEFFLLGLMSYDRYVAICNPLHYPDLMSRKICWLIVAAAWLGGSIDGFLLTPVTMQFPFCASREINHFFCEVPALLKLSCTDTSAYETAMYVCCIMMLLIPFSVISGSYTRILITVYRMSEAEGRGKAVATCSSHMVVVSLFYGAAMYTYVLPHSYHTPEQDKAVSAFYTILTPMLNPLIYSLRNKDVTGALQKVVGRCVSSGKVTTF
Outline: as §1

Odorant receptor agonist call, inactive:
CCCCCCC=CCCC=O
CC1=NC(C)C(C)S1 (stereo unspecified)
CC1=C(O)C(=O)OC1C (stereo unspecified)
CCCC(S)CCOC(C)=O (stereo unspecified)
CC1=C(O)C(=O)C(C)O1 (stereo unspecified)
CCC1OC(C)=C(O)C1=O (stereo unspecified)
CCC1OC(=O)C(O)=C1C (stereo unspecified)
Cc1cnc(C)c(C)n1

What follows are molecules tested on T3, O2T29 Q24R. Conditions: stereoisomer not certain.
T3 sequence (whole entry): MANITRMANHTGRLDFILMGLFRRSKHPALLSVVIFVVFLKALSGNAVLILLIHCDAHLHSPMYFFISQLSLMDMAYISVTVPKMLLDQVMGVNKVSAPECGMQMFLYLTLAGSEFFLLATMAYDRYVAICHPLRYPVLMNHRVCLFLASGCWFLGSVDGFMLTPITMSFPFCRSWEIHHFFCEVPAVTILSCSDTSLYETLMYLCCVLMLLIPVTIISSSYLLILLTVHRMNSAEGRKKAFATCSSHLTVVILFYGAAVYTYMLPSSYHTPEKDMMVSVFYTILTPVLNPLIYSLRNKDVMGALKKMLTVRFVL
Outline: as §1

Odorant receptor agonist call, inactive:
CCCCCCC=CCCC=O
CC1=NC(C)C(C)S1 (stereo unspecified)
CC1=C(O)C(=O)OC1C (stereo unspecified)
CCCC(S)CCOC(C)=O (stereo unspecified)
CC1=C(O)C(=O)C(C)O1 (stereo unspecified)
CCC1OC(C)=C(O)C1=O (stereo unspecified)
CCC1OC(=O)C(O)=C1C (stereo unspecified)
Cc1cnc(C)c(C)n1

These molecules were tested on T4, O2T33 A169V. Conditions: stereoisomer not certain.
T4 sequence (whole entry): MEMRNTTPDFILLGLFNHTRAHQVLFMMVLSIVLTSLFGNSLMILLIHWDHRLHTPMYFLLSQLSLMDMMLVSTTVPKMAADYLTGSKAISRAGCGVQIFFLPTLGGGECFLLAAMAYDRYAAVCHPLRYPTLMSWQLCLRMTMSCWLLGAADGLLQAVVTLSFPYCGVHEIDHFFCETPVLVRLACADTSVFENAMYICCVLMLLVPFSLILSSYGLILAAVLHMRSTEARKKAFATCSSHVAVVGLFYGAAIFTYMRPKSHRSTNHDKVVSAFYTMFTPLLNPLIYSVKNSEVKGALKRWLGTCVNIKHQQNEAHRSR
Outline: as §1

Odorant receptor agonist call, inactive:
CCCCCCC=CCCC=O
CC1=NC(C)C(C)S1 (stereo unspecified)
CC1=C(O)C(=O)OC1C (stereo unspecified)
CCCC(S)CCOC(C)=O (stereo unspecified)
CC1=C(O)C(=O)C(C)O1 (stereo unspecified)
CCC1OC(C)=C(O)C1=O (stereo unspecified)
CCC1OC(=O)C(O)=C1C (stereo unspecified)
Cc1cnc(C)c(C)n1

These molecules were tested on T5, O2T33 G297E I309L. Conditions: stereoisomer not certain.
T5 sequence (whole entry): T4 sequence (whole entry) with V169A, G297E, I309L
Outline: as §1

Odorant receptor agonist call, inactive:
CCCCCCC=CCCC=O
CC1=NC(C)C(C)S1 (stereo unspecified)
CC1=C(O)C(=O)OC1C (stereo unspecified)
CCCC(S)CCOC(C)=O (stereo unspecified)
CC1=C(O)C(=O)C(C)O1 (stereo unspecified)
CCC1OC(C)=C(O)C1=O (stereo unspecified)
CCC1OC(=O)C(O)=C1C (stereo unspecified)
Cc1cnc(C)c(C)n1

What follows are molecules tested on T6, O2T34 Q6P R267P. Conditions: stereoisomer not certain.
T6 sequence (whole entry): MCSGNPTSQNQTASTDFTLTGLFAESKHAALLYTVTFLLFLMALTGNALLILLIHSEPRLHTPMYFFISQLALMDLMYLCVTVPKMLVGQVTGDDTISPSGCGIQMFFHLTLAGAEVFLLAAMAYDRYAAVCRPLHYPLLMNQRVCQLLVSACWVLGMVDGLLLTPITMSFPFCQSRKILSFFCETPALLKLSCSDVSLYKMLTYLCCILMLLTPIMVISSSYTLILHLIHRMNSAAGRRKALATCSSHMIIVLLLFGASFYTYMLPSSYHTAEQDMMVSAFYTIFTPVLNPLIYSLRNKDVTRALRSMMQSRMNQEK
Outline: as §1

Odorant receptor agonist call, inactive:
CCCCCCC=CCCC=O
CC1=NC(C)C(C)S1 (stereo unspecified)
CC1=C(O)C(=O)OC1C (stereo unspecified)
CCCC(S)CCOC(C)=O (stereo unspecified)
CC1=C(O)C(=O)C(C)O1 (stereo unspecified)
CCC1OC(C)=C(O)C1=O (stereo unspecified)
CCC1OC(=O)C(O)=C1C (stereo unspecified)
Cc1cnc(C)c(C)n1

What follows are molecules tested on T7, O2T34 R267P. Conditions: stereoisomer not certain.
T7 sequence (whole entry): T6 sequence (whole entry) with P6Q
Outline: as §1

Odorant receptor agonist call, inactive:
CCCCCCC=CCCC=O
CC1=NC(C)C(C)S1 (stereo unspecified)
CC1=C(O)C(=O)OC1C (stereo unspecified)
CCCC(S)CCOC(C)=O (stereo unspecified)
CC1=C(O)C(=O)C(C)O1 (stereo unspecified)
CCC1OC(C)=C(O)C1=O (stereo unspecified)
CCC1OC(=O)C(O)=C1C (stereo unspecified)
Cc1cnc(C)c(C)n1
